From ChEMBL document CHEMBL1129660, “Studies on 6-aminoquinolones: synthesis and antibacterial evaluation of 6-amino-8-methylquinolones” (J Med Chem, 1996)
Converted amounts (≈) assume the structure as drawn.

How the values were obtained:
Type in all cases: functional
[1] = system: Proteus vulgaris; experiment: Antibacterial activity tested against Proteus vulgaris CNUR 5
How it was run: (§1)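 MICs (µg/mL) determined by conventional agar dilution against a panel of eight Gram-negative and five Gram-positive reference strains.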

[2] = Geometric mean of antibacterial activity (Gram -ve bacteria) of the compound
How it was run: (§2)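 Geometric means calculated from agar-dilution MICs (µg/mL), taken separately across the five Gram-positive and the eight Gram-negative panel strains.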

[3] = system: Enterobacter cloacae; experiment: Antibacterial activity tested against Enterobacter cloacae OMNFI 174
[4] = system: Staphylococcus aureus; experiment: Antibacterial activity against Staphylococcus aureus MPR 5; how it was run: as §1
[5] = system: Shigella; experiment: Antibacterial activity tested against Shigella enteritidis; how it was run: as §1
[6] = system: Staphylococcus epidermidis; experiment: Antibacterial activity tested against Staphylococcus epidermidis CPHL A2; how it was run: as §1
[7] = system: Escherichia coli; experiment: Antibacterial activity tested against Escherichia coli ATCC 8739; how it was run: as §1
[8] = system: Staphylococcus epidermidis; experiment: Antibacterial activity tested against Staphylococcus epidermidis HCF Berset C; how it was run: as §1
[9] = system: Providencia stuartii; experiment: Antibacterial activity tested against Providencia stuartii CNUR 5; how it was run: as §1
[10] = system: Streptococcus pneumoniae; experiment: Antibacterial activity tested against Streptococcus pneumoniae
[11] = system: Staphylococcus aureus; experiment: Antibacterial activity tested against Staphylococcus aureus Methicillin-and Ciprofloxacin resistants; Range is 0.05-1 ug/mL
[12] = species on record: Mus musculus; experiment: Minimum inhibitory concentration against Septicemia caused by Staphylococcus aureus in mice
[13] = system: Mus musculus; experiment: Efficacy against Septicemia caused by Staphylococcus aureus in mice by subcutaneous administration; settings: sc
How it was run: (§3)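 S. aureus Smith ATCC19636, overnight brain-heart infusion culture diluted in 5% mucin, given i.p. (0.5 mL) to male and female CD-1 mice (18-22 g). Single s.c. or oral dose within 10 min of infection, drug in DMSO/0.5% methocel or as suspension. 3-5 dose groups of six mice; ED50 with 95% limits by Spearman-Kärber from day-7 survival.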

[14] = system: Bacteria; experiment: Geometric mean of antibacterial activity (Gram +ve bacteria) of the compound; how it was run: as §2
[15] = system: Escherichia coli; experiment: Inhibitory activity against gyrase supercoiling activity from Escherichia coli
How it was run: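 Inhibition of DNA gyrase supercoiling activity, by a previously described protocol with slight modifications. IC50 derived by densitometric quantification of the supercoiled DNA peak in an agarose gel.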

[16] = system: Pseudomonas aeruginosa; experiment: Antibacterial activity tested against P. ae (Pseudomonas aeruginosa) ATCC 9027; how it was run: as §1
[17] = system: Staphylococcus aureus; experiment: Antibacterial activity against Staphylococcus aureus ATCC 6538; how it was run: as §1
[18] = system: Escherichia coli; experiment: Antibacterial activity tested against Escherichia coli ISF 432; how it was run: as §1
[19] = system: Mus musculus; experiment: Efficacy against Septicemia caused by Staphylococcus aureus in mice by Oral administration; how it was run: as §3
[20] = system: Enterococcus faecalis; experiment: Antibacterial activity tested against Streptococcus faecalis LEP Br; how it was run: as §1
[21] = system: Enterococcus faecalis; experiment: Antibacterial activity tested against Enterococcus faecalis
[22] = system: Klebsiella pneumoniae; experiment: Antibacterial activity tested against Klebsiella pneumoniae (Klebsiella pneumoniae) ATCC 10031; how it was run: as §1
[23] = system: Enterococcus faecium; experiment: Antibacterial activity tested against Enterococcus faecium; Range is 0.06-1 ug/mL
[24] = system: Staphylococcus aureus; experiment: Antibacterial activity tested against Staphylococcus aureus; Range is 0.004-0.03 ug/mL
[25] = system: Streptococcus pneumoniae; experiment: Antibacterial activity tested against Streptococcus pneumoniae; Range is 1-2 ug/mL
[26] = system: Enterococcus faecium; experiment: Antibacterial activity tested against Enterococcus faecium; Range is 0.13-2 ug/mL
[27] = system: Staphylococcus aureus; experiment: Antibacterial activity tested against Staphylococcus aureus Methicillin-and Ciprofloxacin resistants; Range is 1-2 ug/mL
[28] = system: Enterococcus faecalis; experiment: Antibacterial activity tested against Enterococcus faecalis; Range is 0.13-0.25 ug/mL
[29] = system: Staphylococcus aureus; experiment: Antibacterial activity tested against Staphylococcus aureus; Range is 0.016-0.13 ug/mL
[30] = system: Staphylococcus aureus; experiment: Antibacterial activity tested against Staphylococcus aureus; Range is 0.06-0.13 ug/mL
[31] = system: Staphylococcus aureus; experiment: Antibacterial activity tested against Staphylococcus aureus Methicillin-and Ciprofloxacin resistants; Range is 2-4 ug/mL
[32] = system: Enterococcus faecium; experiment: Antibacterial activity tested against Enterococcus faecium; Range is 1-32 ug/mL
[33] = system: Enterococcus faecalis; experiment: Antibacterial activity tested against Enterococcus faecalis; Range is 0.13-0.5 ug/mL
[34] = system: Enterococcus faecium; experiment: Antibacterial activity tested against Enterococcus faecium; Range is 1-2 ug/mL

| Compound | MIC [1] [µg/mL] | Geometric mean [2] | MIC [3] [µg/mL] | MIC [4] [µg/mL] | MIC [5] [µg/mL] | MIC [6] [µg/mL] | MIC [7] [µg/mL] | MIC [8] [µg/mL] | MIC [9] [µg/mL] | MIC [10] [µg/mL] | Geometric mean [14] | IC50 [15] [µg/mL] | MIC [16] [µg/mL] | MIC [17] [µg/mL] | MIC [18] [µg/mL] | MIC [20] [µg/mL] | MIC [21] [µg/mL] | MIC [22] [µg/mL] | MIC [25] [µg/mL] | MIC [29] [µg/mL] | also measured |
| --- | --- | --- | --- | --- | --- | --- | --- | --- | --- | --- | --- | --- | --- | --- | --- | --- | --- | --- | --- | --- | --- |
| Cc1c(N2CCc3ccccc3C2)c(N)cc2c(=O)c(C(=O)O)cn(C3CC3)c12 | 2 (≈ 5.14 µM) | 0.105 | 0.25 (≈ 0.642 µM) | 0.008 (≈ 0.0205 µM) | 0.25 (≈ 0.642 µM) | 0.016 (≈ 0.0411 µM) | 0.008 (≈ 0.0205 µM) | 0.03 (≈ 0.077 µM) | 0.06 (≈ 0.154 µM) | 0.13 (≈ 0.334 µM) | 0.024 | 3.58 (≈ 9.19 µM) | 0.5 (≈ 1.28 µM) | 0.008 (≈ 0.0205 µM) | 0.008 (≈ 0.0205 µM) | 0.25 (≈ 0.642 µM) | 0.06 (≈ 0.154 µM) | 0.06 (≈ 0.154 µM) | – | – | MIC [11]: 0.05 µg/mL (≈ 0.128 µM); MIC [12]: 0.016 µg/mL (≈ 0.0411 µM); ED50 [13]: 1.3 mg/kg; ED50 [19]: 5 mg/kg; MIC [23]: 0.06 µg/mL (≈ 0.154 µM); MIC [24]: 0.004 µg/mL (≈ 0.0103 µM) |
| Cc1c(N2CCC(C)CC2)c(N)cc2c(=O)c(C(=O)O)cn(C3CC3)c12 | 8 (≈ 22.5 µM) | 0.268 | 0.5 (≈ 1.41 µM) | 0.06 (≈ 0.169 µM) | 0.5 (≈ 1.41 µM) | 0.125 (≈ 0.352 µM) | 0.03 (≈ 0.0844 µM) | 0.125 (≈ 0.352 µM) | 0.5 (≈ 1.41 µM) | – | 0.122 | 5.86 (≈ 16.5 µM) | 1 (≈ 2.81 µM) | 0.06 (≈ 0.169 µM) | 0.03 (≈ 0.0844 µM) | 0.5 (≈ 1.41 µM) | – | 0.03 (≈ 0.0844 µM) | 1 (≈ 2.81 µM) | 0.016 (≈ 0.045 µM) | MIC [26]: 0.13 µg/mL (≈ 0.366 µM); MIC [27]: 1 µg/mL (≈ 2.81 µM); MIC [28]: 0.13 µg/mL (≈ 0.366 µM) |
| Cc1c(N2C[C@@H](C)O[C@@H](C)C2)c(N)cc2c(=O)c(C(=O)O)cn(C3CC3)c12 | 8 (≈ 21.5 µM) | 0.336 | 1 (≈ 2.69 µM) | 0.03 (≈ 0.0808 µM) | 1 (≈ 2.69 µM) | 0.125 (≈ 0.337 µM) | 0.008 (≈ 0.0215 µM) | 0.125 (≈ 0.337 µM) | 1 (≈ 2.69 µM) | 2 (≈ 5.38 µM) | 0.107 | > 50 | 4 (≈ 10.8 µM) | 0.03 (≈ 0.0808 µM) | 0.008 (≈ 0.0215 µM) | 1 (≈ 2.69 µM) | 0.05 (≈ 0.135 µM) | 0.08 (≈ 0.215 µM) | – | – | MIC [30]: 0.06 µg/mL (≈ 0.162 µM); MIC [31]: 2 µg/mL (≈ 5.38 µM); MIC [32]: 1 µg/mL (≈ 2.69 µM) |
| Cc1c(N2CCCCC2)c(N)cc2c(=O)c(C(=O)O)cn(C3CC3)c12 | 8 (≈ 23.4 µM) | 0.225 | 0.25 (≈ 0.732 µM) | 0.06 (≈ 0.176 µM) | 0.25 (≈ 0.732 µM) | 0.125 (≈ 0.366 µM) | 0.03 (≈ 0.0879 µM) | 0.125 (≈ 0.366 µM) | 0.5 (≈ 1.46 µM) | – | 0.123 | 3.22 (≈ 9.43 µM) | 1 (≈ 2.93 µM) | 0.06 (≈ 0.176 µM) | 0.03 (≈ 0.0879 µM) | 0.5 (≈ 1.46 µM) | – | 0.03 (≈ 0.0879 µM) | 1 (≈ 2.93 µM) | 0.016 (≈ 0.0469 µM) | MIC [31]: 2 µg/mL (≈ 5.86 µM); MIC [33]: 0.5 µg/mL (≈ 1.46 µM); MIC [34]: 1 µg/mL (≈ 2.93 µM) |
